Reference: ChEMBL document CHEMBL1142294, “Design and synthesis of benzo-lipoxin A4 analogs with enhanced stability and potent anti-inflammatory properties” (Bioorg Med Chem Lett, 2008)

Columns and labels:
[1] = Stability assessed as rate of NADH formation in presence of eicosanoid oxido-reductase; assay type: ADME
In short: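 Compound at ~15 μM incubated with 50 ng recombinant eicosanoid oxido-reductase in 0.1 M Tris–HCl pH 9.0 with 1 mM NAD⁺, 37 °C, 25 min, while NADH formation was monitored. Initial velocity was taken by linear regression over the linear phase of conversion. Values are means ± SEM, n = 3.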

Mus musculus = experiment: Antiinflammatory activity against FVB mouse assessed as inhibition of zymosan-induced neutrophil infiltration at 15 ug/kg, iv relative to control; assay type: functional
In short: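 Male FVB mice, 6–8 weeks old, given 15 μg kg⁻¹ by intravenous bolus into the tail vein in 100 μL sterile saline, then an intraperitoneal injection of zymosan A (1 mg/1 mL). Peritoneal lavage was collected at 2 h, and total leukocytes, PMNs and monocytes were counted. PMN inhibition is relative to zymosan A plus saline vehicle. Values are means ± SEM, n = 5–10.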

Stability [1] [µM/min] | SMILES | inhibition in vivo at 0.015 mg/kg (Mus musculus) [%]
0.14 | CCCCC[C@@H](O)/C=C/C=C/c1ccccc1/C=C/[C@@H](O)[C@@H](O)CCCC(=O)OC | 17.3
0.19 | CCCCC[C@@H](O)/C=C/c1ccccc1/C=C/[C@@H](O)[C@@H](O)CCCC(=O)OC | 32.2
0.21 | CCCCC[C@@H](O)/C=C/C=C\C=C\C=C\[C@@H](O)[C@@H](O)CCCC(=O)O | –
2.42 | CCCCC[C@H](O)/C=C/C=C\C=C\C=C\[C@@H](O)[C@@H](O)CCCC(=O)O [LIPOXIN A4] | –

The next lines start with the molecule.

SMILES | Stability [1] [µM/min] | inhibition in vivo at 0.015 mg/kg (Mus musculus) [%]
CCCCC[C@@H](O)/C=C/c1cccc(/C=C/[C@@H](O)[C@@H](O)CCCC(=O)OC)c1 | 0.45 | 32
COC(=O)CCC[C@H](O)[C@H](O)/C=C/C=C/C=C\C=C\[C@H](O)COc1ccc(F)cc1 | – | 40.5
CCCCCC/C=C/c1ccccc1/C=C/[C@@H](O)[C@@H](O)CCCC(=O)OC | 0.04 | 23.9
CCCCCC(O)c1ccccc1/C=C/[C@@H](O)[C@@H](O)CCCC(=O)OC (mixture of isomers) | 0.09 | 22.3
